Columns and labels:
Steryl-sulfatase [1] = molecular target: T1, Steryl-sulfatase (Homo sapiens, UniProt P08842); test: Inhibitory activity against human steroid sulfatase over-expressed in CHO cells; assay type: functional, cell-based
T1 sequence (P08842 whole entry): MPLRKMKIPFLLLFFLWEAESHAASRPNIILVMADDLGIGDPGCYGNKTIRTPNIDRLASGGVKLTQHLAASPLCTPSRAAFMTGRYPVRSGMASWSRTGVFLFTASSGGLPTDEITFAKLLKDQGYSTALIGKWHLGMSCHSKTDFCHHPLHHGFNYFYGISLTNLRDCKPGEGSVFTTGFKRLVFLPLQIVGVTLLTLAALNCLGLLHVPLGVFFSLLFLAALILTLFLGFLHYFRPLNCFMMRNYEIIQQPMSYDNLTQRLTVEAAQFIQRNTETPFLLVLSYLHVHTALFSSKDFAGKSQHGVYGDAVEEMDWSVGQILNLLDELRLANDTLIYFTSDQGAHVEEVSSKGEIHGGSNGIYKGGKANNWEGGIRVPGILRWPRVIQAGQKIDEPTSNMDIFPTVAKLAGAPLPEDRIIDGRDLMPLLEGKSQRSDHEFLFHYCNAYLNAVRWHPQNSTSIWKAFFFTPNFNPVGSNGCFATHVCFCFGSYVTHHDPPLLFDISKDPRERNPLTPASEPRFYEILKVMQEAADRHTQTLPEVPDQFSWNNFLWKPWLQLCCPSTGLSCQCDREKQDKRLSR
How it was run: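 Live CHO cells stably expressing human STS, 30 000/well, adhered overnight in phenol red-free RPMI 1640 with 10% FCS. Cells were treated with graded inhibitor for 24 h. Medium was then replaced with the same concentrations plus 0.5 mM 4-MUS for 4 h at 37 °C. Supernatant was stopped at pH 10.4 and read at ex 355/em 460 nm. Signal was normalized to sulforhodamine B protein. Triplicates; IC50 is 50% inhibition.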

Steryl-sulfatase [2] = molecular target: T1, Steryl-sulfatase; test: Inhibitory activity against human steroid sulfatase
How it was run: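 Highly purified human STS from stably transfected recombinant CHO cells (purity >95%). Substrate 0.5 mM 4-methylumbelliferyl sulfate, pH 7.5, 37 °C. 4-Methylumbelliferone formed was read by fluorescence after alkalization. Inhibitors were added at graded concentrations from ethanol stocks (final ethanol ≤2%). Ki came from turnover at several substrate and inhibitor levels, using a Hanes plot and a Km/Vmax vs I replot.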

| IC50 (Steryl-sulfatase [1]) [µM] | Ki (Steryl-sulfatase [2]) [µM] | SMILES |
| --- | --- | --- |
| 0.026 | 0.19 | NS(=O)(=O)Oc1ccc2oc(C34CC5CC(CC(C5)C3)C4)cc(=O)c2c1 |
| > 30 | > 50 | NC(=O)c1ccc2oc(C34CC5CC(CC(C5)C3)C4)cc(=O)c2c1 |
| 9.4 | 0.5 | O=C(O)c1ccc2oc(C34CC5CC(CC(C5)C3)C4)cc(=O)c2c1 |
| > 30 | > 50 | COC(=O)c1ccc2oc(C34CC5CC(CC(C5)C3)C4)cc(=O)c2c1 |
| 0.18 | 0.53 | O=C(O)c1ccc2sc(C34CC5CC(CC(C5)C3)C4)cc(=O)c2c1 |
| > 30 | 3.2 | O=C(CO)c1ccc2oc(C34CC5CC(CC(C5)C3)C4)cc(=O)c2c1 |
| 12.3 | 2.2 | O=C(O)C(=O)c1ccc2oc(C34CC5CC(CC(C5)C3)C4)cc(=O)c2c1 |
| > 30 | > 20 | O=Cc1ccc2oc(C34CC5CC(CC(C5)C3)C4)cc(=O)c2c1 |
| 0.024 | 0.21 | NS(=O)(=O)Oc1ccc2sc(C34CC5CC(CC(C5)C3)C4)cc(=O)c2c1 |
| > 30 | > 50 | N#Cc1ccc2sc(C34CC5CC(CC(C5)C3)C4)cc(=O)c2c1 |
| > 30 | > 50 | O=C(O)Cc1ccc2oc(C34CC5CC(CC(C5)C3)C4)cc(=O)c2c1 |
| ~30 | 32 | O=c1cc(C23CC4CC(CC(C4)C2)C3)oc2ccc(CO)cc12 |

| SMILES | IC50 (Steryl-sulfatase [1]) [µM] | Ki (Steryl-sulfatase [2]) [µM] |
| --- | --- | --- |
| C[C@]12CC[C@@H]3c4ccc(OS(N)(=O)=O)cc4CC[C@H]3[C@@H]1CCC2=O [EMATE] | 0.02 | – |
